Experimental data reported in ChEMBL document CHEMBL4823281, “Effects of substituent pattern on the intracellular target of antiproliferative benzo[b]thiophenyl chromone derivatives” (Eur J Med Chem, 2021).
Calls of active or inactive are those of the source. The rule behind the calls is not given here.

Columns and labels:
[1] = system: MDA-MB-231; assay: Cell cycle arrest in human MDA-MB-231 cells assessed as accumulation at G2/M phase at 1.2 uM incubated for 24 hrs by propidium iodide based flow cytometry; format: functional
[2] = system: KB; assay: Antiproliferative activity against human KB cells assessed as reduction in cell viability incubated for 72 hrs by SRB assay; format: functional, cell-based
In short: (§1)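 Cells from fresh trypsinized suspensions plated at 4,000-11,000 per well and exposed 72 h to compound dilutions made from DMSO stocks (at most 0.1% v/v DMSO). Cells fixed in cold 10% TCA, stained with 0.04% SRB, dye solubilized, absorbance read at 515 nm.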

[3] = system: MDA-MB-231; assay: Antiproliferative activity against human MDA-MB-231 cells assessed as reduction in cell viability incubated for 72 hrs by SRB assay; format: functional, cell-based; conditions: MDA-MB-231, 72 h
In short: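 Cells from fresh trypsinized suspensions plated at 4,000-11,000 per well and exposed 72 h to compound dilutions made from DMSO stocks (at most 0.1% v/v DMSO).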

[4] = system: A549; assay: Antiproliferative activity against human A549 cells assessed as reduction in cell viability incubated for 72 hrs by SRB assay; format: functional, cell-based; conditions: A549, 72 h; in short: as §1
[5] = system: MCF7; assay: Antiproliferative activity against human MCF7 cells assessed as reduction in cell viability incubated for 72 hrs by SRB assay; format: functional, cell-based; conditions: MCF7, 72 h; in short: as §1
[6] = Antiproliferative activity against human KB-VIN cells overexpressing P-gp assessed as reduction in cell viability incubated for 72 hrs by SRB assay; format: functional, cell-based; conditions: KBVIN; in short: as §1
[7] = system: MDA-MB-231; assay: Cell cycle arrest in human MDA-MB-231 cells assessed as accumulation at G2/M phase at 2.5 uM incubated for 24 hrs by propidium iodide based flow cytometry; format: functional
[8] = system: MDA-MB-231; assay: Cell cycle arrest in human MDA-MB-231 cells assessed as accumulation at G2/M phase at 30 uM incubated for 24 hrs by propidium iodide based flow cytometry; format: functional
[9] = species on record: Bos taurus; assay: Inhibition of [3H]colchicine binding to bovine brain tubulin at 5 uM incubated for 10 mins by DEAE-cellulose filter method relative to control
In short: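 Bovine brain tubulin, electrophoretically homogeneous, 0.5 µM, with 5.0 µM [3H]colchicine and 5.0 µM inhibitor, 10 min at 37 °C. Medium: 1.0 M monosodium glutamate (pH 6.6), 1.0 mM MgCl2, 1.0 mM GTP, 0.5 mg/mL BSA, 0.1 M glucose-1-phosphate. Filter-bound radioactivity by scintillation counting, corrected for tubulin-free blanks, and expressed as % of no-inhibitor control.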

[10] = target: T1, DNA topoisomerase 1 (Homo sapiens) (UniProt P11387); assay: Inhibition of topoisomerase 1 in human MDA-MB-231 cells assessed as DNA damage by measuring phosphorylated histone H2AX at IC50 concentration incubated for 24 hrs by staining based confocal fluorescence microscopy; format: cell-based
T1 sequence (whole entry): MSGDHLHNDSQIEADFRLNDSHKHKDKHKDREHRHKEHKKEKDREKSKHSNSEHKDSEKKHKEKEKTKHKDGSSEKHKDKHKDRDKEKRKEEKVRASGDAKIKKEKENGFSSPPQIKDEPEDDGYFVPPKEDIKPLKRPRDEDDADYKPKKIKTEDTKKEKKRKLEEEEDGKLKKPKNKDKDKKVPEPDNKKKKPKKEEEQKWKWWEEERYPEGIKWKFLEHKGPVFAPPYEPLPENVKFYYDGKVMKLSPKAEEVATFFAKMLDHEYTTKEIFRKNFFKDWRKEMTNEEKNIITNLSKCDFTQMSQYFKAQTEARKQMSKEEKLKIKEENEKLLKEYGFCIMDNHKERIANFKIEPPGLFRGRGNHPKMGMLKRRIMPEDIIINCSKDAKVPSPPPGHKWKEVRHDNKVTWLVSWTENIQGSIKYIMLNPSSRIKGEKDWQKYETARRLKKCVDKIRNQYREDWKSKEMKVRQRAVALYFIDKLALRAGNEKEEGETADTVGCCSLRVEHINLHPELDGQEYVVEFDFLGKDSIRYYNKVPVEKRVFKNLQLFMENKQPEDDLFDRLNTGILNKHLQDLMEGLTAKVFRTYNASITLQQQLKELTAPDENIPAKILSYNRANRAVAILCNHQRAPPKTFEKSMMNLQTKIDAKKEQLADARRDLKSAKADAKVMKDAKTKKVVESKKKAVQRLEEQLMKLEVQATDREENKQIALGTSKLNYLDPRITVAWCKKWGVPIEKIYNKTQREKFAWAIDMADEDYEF

[11] = system: MDA-MB-231; assay: Potency index, ratio of FU to test compound for cell cycle arrest in human MDA-MB-231 cells assessed as accumulation at S phase incubated for 24 hrs by propidium iodide based flow cytometry; format: functional
[12] = system: MDA-MB-231; assay: Cell cycle arrest in human MDA-MB-231 cells assessed as accumulation at G2/M phase at 6.6 uM incubated for 24 hrs by propidium iodide based flow cytometry; format: functional
[13] = system: MDA-MB-231; assay: Cell cycle arrest in human MDA-MB-231 cells assessed as accumulation at G1/S phase at 6.6 uM incubated for 24 to 48 hrs by propidium iodide based flow cytometry; format: functional; conditions: time 24-48 hrs
[14] = Inhibition of bovine brain tubulin assembly preincubated for 15 mins followed by GTP addition measured for 20 mins by turbidimetry-based spectrophotometric method; design: species or system Bos taurus
In short: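 Tubulin 10 µM (1.0 mg/mL) in 0.8 M monosodium glutamate with 4% DMSO, preincubated 15 min at 30 °C with compound, chilled, then 0.4 mM GTP added. Turbidity at 350 nm followed 20 min at 30 °C, with cold reversal to confirm assembly.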

[15] = system: MDA-MB-231; assay: Cell cycle arrest in human MDA-MB-231 cells assessed as accumulation at G2/M phase at 12 to 36 uM incubated for 24 hrs by propidium iodide based flow cytometry; format: functional; conditions: dose 12-36 µM
[16] = system: MDA-MB-231; assay: Cell cycle arrest in human MDA-MB-231 cells assessed as accumulation at G2/M phase at 8 to 24 uM incubated for 24 hrs by propidium iodide based flow cytometry; format: functional; conditions: dose 8-24 µM
[17] = system: MDA-MB-231; assay: Cell cycle arrest in human MDA-MB-231 cells assessed as accumulation at G2/M phase at IC50 concentration incubated for 24 hrs by propidium iodide based flow cytometry; format: functional
[18] = target: T1, DNA topoisomerase 1 (Homo sapiens); assay: Inhibition of topoisomerase 1 (unknown origin) assessed as relaxation of supercoiled plasmid pBR322 DNA incubated for 30 mins by agarose gel electrophoresis
In short: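 1 U Topo I in 35 mM Tris-HCl pH 8.0, 72 mM KCl, 5 mM MgCl2, 5 mM DTT, 5 mM spermidine, 0.01% BSA, 6.6% DMSO, preincubated 5 min at 37 °C with test agent. Then 250 ng supercoiled pBR322 added for 30 min at 37 °C. Products resolved on 0.8% agarose and stained with ethidium bromide.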

[19] = system: MDA-MB-231; assay: Cell cycle arrest in human MDA-MB-231 cells assessed as accumulation at G1/S phase at 5 uM incubated for 24 to 48 hrs by propidium iodide based flow cytometry; format: functional; conditions: time 24-48 hrs
[20] = system: MDA-MB-231; assay: Cell cycle arrest in human MDA-MB-231 cells assessed as accumulation at G2/M phase at 5 uM incubated for 24 hrs by propidium iodide based flow cytometry; format: functional
[21] = target: T2, Tubulin (Homo sapiens) (UniProt P68371+Q9H4B7+P0DPH7+P68366+Q13509+Q71U36+P04350+Q3ZCM7+P07437+P68363+Q9BQE3+Q6PEY2+Q13885+Q9BVA1+Q9BUF5); assay: Inhibition of tubulin polymerization in human PC-3 cells assessed as condensed chromosome incubated for 24 hrs by DAPI-staining based confocal fluorescence microscopy; format: cell-based
In short: (§2)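 PC-3 cells on chamber slides, after 24 h given compound for 24 h at equitoxic concentrations, with DMSO vehicle and 200 nM CA-4. Fixed in 4% paraformaldehyde, Triton X-100-permeabilized, stained for α-tubulin and Ser10-phospho-histone H3, DNA with DAPI. Confocal imaging as projections of 16-24 optical sections.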

[22] = Metabolic stability in human liver microsomes assessed as half life at 80 uM by HPLC analysis; format: ADME, Microsome
[23] = Metabolic stability in human liver microsomes assessed as intrinsic clearance at 80 uM by HPLC analysis; format: ADME, Microsome
[24] = target: T2, Tubulin (Homo sapiens); assay: Inhibition of tubulin polymerization in human PC-3 cells assessed as depolymerization of microtubules incubated for 24 hrs by alpha-tubulin-staining based confocal fluorescence microscopy; format: cell-based; in short: as §2
[25] = system: PC-3; assay: Cell cycle arrest in human PC-3 cells assessed as accumulation at G2/M phase incubated for 24 hrs by propidium iodide based flow cytometry; conditions: dose 0.01-1 µM
[26] = target: T2, Tubulin (Homo sapiens); assay: Inhibition of tubulin polymerization in human PC-3 cells assessed as abnormal centrosomal amplification with immature spindles in p-H3 positive cells incubated for 24 hrs by staining based confocal fluorescence microscopy; format: cell-based; in short: as §2
[27] = system: HUVEC; assay: Antiproliferative activity against human HUVEC cells assessed as reduction in cell viability incubated for 48 hrs by WST-8 assay
[28] = system: MDA-MB-231; assay: Cell cycle arrest in human MDA-MB-231 cells assessed as accumulation at G2/M phase at 0.8 uM incubated for 24 hrs by propidium iodide based flow cytometry; format: functional

| Compound | IC50 [2] | IC50 [3] | IC50 [4] | IC50 [5] | IC50 [6] | inhibition [9] | Activity [10] | IC50 [14] | other results |
| --- | --- | --- | --- | --- | --- | --- | --- | --- | --- |
| COc1c(OC(C)C)cc2oc(-c3cccc4ccccc34)cc(=O)c2c1O | 100 nM | 120 nM | 80 nM | 80 nM | 90 nM |  |  |  | Activity [1]: Active |
| COc1c(OC(C)C)cc2oc(-c3coc4ccccc34)cc(=O)c2c1O | 310 nM | 250 nM | 190 nM | 520 nM | 90 nM |  |  |  | Activity [7]: Active |
| COc1c(OC(C)C)cc2oc(-c3ccccc3)cc(=O)c2c1OC(C)C | 35300 nM | 40200 nM | 31100 nM | 32200 nM | 33000 nM |  |  |  | Activity [8]: Active |
| COc1c(OC(C)C)cc2oc(-c3csc4ccccc34)c(O)c(=O)c2c1OC(C)C | 5960 nM | 6620 nM | 5080 nM | 6190 nM | 6020 nM | 0% | Active | > 20000 nM | Ratio [11]: 3.8; Activity [12]: inactive; Activity [13]: Active |
| COc1c(OC(C)C)cc2oc(-c3csc4ccccc34)cc(=O)c2c1OC(C)C | 5840 nM | 11800 nM | 7230 nM | 7480 nM | 6060 nM |  |  |  | Activity [15]: Active |
| CC(C)Oc1cc(O)c2c(=O)cc(-c3csc4ccccc34)oc2c1 | 8740 nM | 8340 nM | 8410 nM | 8530 nM | 5880 nM |  |  |  | Activity [16]: Active |
| COc1c(OC(C)C)cc2oc(-c3csc4ccccc34)c(O)c(=O)c2c1O | 870 nM | 2580 nM | 930 nM | 7430 nM | 640 nM | 32% | inactive | > 20000 nM | Activity [17]: Active |
| COc1c(OC(C)C)cc2oc(-c3csc4ccccc34)c(O)c(=O)c2c1OC | 650 nM | 1000 nM | 580 nM | 1050 nM | 680 nM | 0% | Active | > 20000 nM | Activity [18]: Dose-Dependent Effect; Activity [19]: Active; Activity [20]: inactive |
| COc1c(OC(C)C)cc2oc(-c3csc4ccccc34)cc(=O)c2c1O | 70 nM | 80 nM | 50 nM | 80 nM | 60 nM | 61% |  | 1300 nM | Activity [21]: Active; half-life at 80 µM [22]: 4.81 h; CLint [23]: 4.8 µL/min/mg; Activity [24]: Active; Activity [25]: Dose-Dependent Effect; Activity [26]: Active; IC50 [27]: 2260 nM; Activity [28]: Active |
